ChEMBL document CHEMBL4017537, “Discovery of a Potent and Specific M. tuberculosis Leucyl-tRNA Synthetase Inhibitor: (S)-3-(Aminomethyl)-4-chloro-7-(2-hydroxyethoxy)benzo[c][1,2]oxaborol-1(3H)-ol (GSK656)” (J Med Chem, 2017)

Experiments:
[1] = tested on: Mycobacterium tuberculosis; assay: Antimicrobial activity against Mycobacterium tuberculosis H37Rv infected in C57BL/6J mouse assessed as bacterial load in lungs at 100 mg/kg qd administered for 8 consecutive weeks starting from 6 weeks post infection measured 24 hrs post last dose (reference value: 6.4 +/- 0.3 log10CFU); format: functional
Outline: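 C57BL/6J mice infected intratracheally with ~10² CFU M. tuberculosis H37Rv. Dosed QD, 7 days/week, for 8 weeks starting 6 weeks post-infection; killed ≥24 h after last dose. Lung homogenates plated on 7H11/10% OADC for 21 days at 37 °C. n = 3 per dose group, 7 for controls; mean (SD); ANOVA with Dunnett's test versus 14-week untreated.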

[2] = tested on: Mycobacterium tuberculosis; assay: Antimicrobial activity against Mycobacterium tuberculosis H37Rv; format: functional
Mus musculus [3] = assay: Dose normalized AUC (0 to 24 hrs) in C57BL/6 mouse at 30 mg/kg administered as single dose via oral gavage by LC-MS/MS analysis; format: ADME, organism-based; conditions: in vivo
[4] = Cmax in C57BL/6 mouse at 30 mg/kg administered as single dose via oral gavage measured up to 24 hrs by LC-MS/MS analysis; format: ADME, organism-based; design: dose 30 mg/kg, route oral; conditions: in vivo
[5] = molecular target: T1, Leucine--tRNA ligase, cytoplasmic (Homo sapiens, UniProt Q9P2J5); assay: Inhibition of human N-terminal 6His-tagged cytoplasmic LeuRS expressed in Escherichia coli BL21(DE3) assessed as […] after 20 mins by liquid scintillation counting analysis
cytoplasmic LeuRS = assay: Selectivity index, ratio of EC50 for inhibition of cytoplasmic LeuRS in HepG2 cells assessed as reduction in protein synthesis to MIC for Mycobacterium tuberculosis H37Rv; format: toxicity, cell-based; conditions: human, read-out: Selectivity Index
Outline: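 Ratio of HepG2 protein-synthesis EC50 to MIC against M. tuberculosis H37Rv.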

Leucine--tRNA ligase = molecular target: T2, Leucine--tRNA ligase (Mycobacterium tuberculosis (strain ATCC 25618 / H37Rv), UniProt P9WFV1); assay: Inhibition of Mycobacterium tuberculosis H37Rv N-terminal 6His-tagged LeuRS expressed in Escherichia coli BL21(DE3) assessed as L-[14C]leucine incorporation in to Escherichia coli tRNA after 20 mins by liquid scintillation counting analysis
T2 sequence (P9WFV1 whole entry): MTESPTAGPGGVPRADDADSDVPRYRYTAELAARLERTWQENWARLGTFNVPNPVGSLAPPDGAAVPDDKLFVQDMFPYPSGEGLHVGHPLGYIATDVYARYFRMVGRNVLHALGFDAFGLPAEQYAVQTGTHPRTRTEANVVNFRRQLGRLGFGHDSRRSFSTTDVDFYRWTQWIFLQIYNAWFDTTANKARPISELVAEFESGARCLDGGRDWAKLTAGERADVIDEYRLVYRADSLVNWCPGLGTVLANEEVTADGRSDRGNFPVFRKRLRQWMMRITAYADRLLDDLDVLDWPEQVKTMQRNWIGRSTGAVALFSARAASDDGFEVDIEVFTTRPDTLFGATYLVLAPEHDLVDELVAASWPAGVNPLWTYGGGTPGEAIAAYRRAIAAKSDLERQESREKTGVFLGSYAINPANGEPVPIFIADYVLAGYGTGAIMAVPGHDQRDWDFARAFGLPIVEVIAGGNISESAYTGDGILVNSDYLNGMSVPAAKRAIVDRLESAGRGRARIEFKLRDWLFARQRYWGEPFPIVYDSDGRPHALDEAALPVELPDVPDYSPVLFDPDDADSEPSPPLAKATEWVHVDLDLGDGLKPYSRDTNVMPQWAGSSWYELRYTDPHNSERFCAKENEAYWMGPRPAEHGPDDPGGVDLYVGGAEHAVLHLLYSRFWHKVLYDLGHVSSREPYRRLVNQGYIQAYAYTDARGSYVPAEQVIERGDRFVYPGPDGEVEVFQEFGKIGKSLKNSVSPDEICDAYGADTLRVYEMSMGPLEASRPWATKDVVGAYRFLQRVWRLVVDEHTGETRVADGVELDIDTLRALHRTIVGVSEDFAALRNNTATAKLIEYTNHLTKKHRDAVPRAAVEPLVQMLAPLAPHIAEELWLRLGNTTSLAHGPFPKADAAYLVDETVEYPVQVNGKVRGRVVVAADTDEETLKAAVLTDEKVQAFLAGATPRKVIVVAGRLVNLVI
Outline: (§1)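 N-terminal His6-tagged LeuRS expressed in E. coli BL21(DE3), codon-optimized. 50 mM HEPES-KOH pH 8.0, 30 mM MgCl2, 30 mM KCl, 13 μM L-[14C]leucine, 15 μM tRNA (E. coli total; brewer's yeast for human cytoplasmic enzyme), 0.02% BSA, 1 mM DTT, 30 °C. Inhibitor preincubated 20 min, started with 4 mM ATP, TCA-quenched after 7 min, filtered, scintillation counted; four-parameter logistic IC50.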

HepG2 = assay: Cytotoxicity against human HepG2 cells assessed as reduction in cell viability after 48 hrs by CellTiter-Glo assay; format: cell-based; conditions: HepG2, 48 h
Outline: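 HepG2 cells seeded at 10 000/well in EMEM with 5% FCS and 2 mM glutamine. After 24 h, ten 1:2 serial compound dilutions (0.5% DMSO final) added in duplicate for 48 h. Read-out by CellTiter-Glo luminescence per table footnote; the method text also describes resazurin fluorescence (ex 515/em 590 nm). Sigmoidal variable-slope fit.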

Mus musculus [6] = assay: Dose normalized AUC (0 to infinity) in C57BL/6 mouse at 30 mg/kg, iv administered as single dose measured up to 24 hrs by LC-MS/MS analysis; format: ADME, organism-based; conditions: in vivo
[7] = Tmax in C57BL/6 mouse at 30 mg/kg administered as single dose via oral gavage measured up to 24 hrs by LC-MS/MS analysis; format: ADME, organism-based; conditions: in vivo
Outline: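 C57BL/6 female mice (18−20 g) got one oral gavage dose of 30 mg/kg in 1% methylcellulose. Peripheral whole blood was sampled from 15 min to 24 h postdose, n = 3 mice per time point, and drug concentrations were measured in blood.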

[8] = Half life in C57BL/6 mouse at 30 mg/kg, iv administered as single dose measured up to 24 hrs by LC-MS/MS analysis; format: ADME, organism-based; conditions: in vivo
[9] = Volume of distribution at steady state in C57BL/6 mouse at 30 mg/kg, iv administered as single dose measured up to 24 hrs by LC-MS/MS analysis; format: ADME, organism-based; conditions: in vivo, read-out: Vdss
Outline: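 C57BL/6 female mice (18−20 g) got one intravenous dose in saline. Whole blood (15 μL) was taken by lateral tail-vein puncture from each of 3 mice at 5, 15 and 30 min and at 1, 2, 4, 8 and 24 h postdose, and drug concentrations were measured in peripheral blood.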

[10] = Clearance in C57BL/6 mouse at 30 mg/kg, iv administered as single dose measured up to 24 hrs by LC-MS/MS analysis; format: ADME, organism-based; conditions: in vivo
[11] = Oral bioavailability in C57BL/6 mouse at 30 mg/kg administered as single dose via gavage measured up to 24 hrs by LC-MS/MS analysis; format: ADME, organism-based; conditions: in vivo
[12] = molecular target: T1, Leucine--tRNA ligase, cytoplasmic; assay: Inhibition of cytoplasmic LeuRS in human HepG2 cells assessed as reduction in protein synthesis preincubated for 48 hrs followed by L-[14C]leucine addition measured after 3 hrs by liquid scintillation counting analysis; format: cell-based
Outline: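 HepG2 cells in DMEM/10% FCS, 3000 cells/well, exposed to compound dilutions (0.5% DMSO final) for 48 h at 37 °C. Medium then replaced with fresh medium containing 0.5 μCi L-[14C]leucine and the same compound levels for 3 h. Cells trypsinised, precipitated in ice-cold 20% TCA, filtered, washed, scintillation counted; curve-fit EC50; mean of at least duplicates.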

[13] = AUC (0 to infinity) in C57BL/6 mouse at 30 mg/kg, iv administered as single dose measured up to 24 hrs by LC-MS/MS analysis; format: ADME, organism-based; design: dose 30 mg/kg, time infinity, route intravenous; conditions: in vivo
[14] = tested on: Mycobacterium tuberculosis; assay: Antimicrobial activity against Mycobacterium tuberculosis H37Rv infected in C57BL/6J mouse assessed as 2 log reduction in bacterial load in lungs administered qd for 8 consecutive days starting on day 1 post infection measured 24 hrs post last dose; format: functional
[15] = AUC (0 to 24 hrs) in C57BL/6 mouse at 30 mg/kg administered as single dose via oral gavage by LC-MS/MS analysis; format: ADME, organism-based; design: time < 24 hr, dose 30 mg/kg, route oral; conditions: in vivo
[16] = Tmax in CD-1 mouse at 5 mg/kg administered via oral gavage after 24 hrs by LC-MS/MS analysis; format: ADME, organism-based; conditions: in vivo
[17] = Volume of distribution at steady state in CD-1 mouse at 5 mg/kg, iv after 24 hrs by LC-MS/MS analysis; format: ADME, organism-based; conditions: in vivo, read-out: Vdss
Mus musculus [18] = assay: Dose normalized AUC (0 to infinity) in CD-1 mouse at 5 mg/kg, iv after 24 hrs by LC-MS/MS analysis; format: ADME, organism-based; conditions: in vivo
[19] = Clearance in CD-1 mouse at 5 mg/kg, iv after 24 hrs by LC-MS/MS analysis; format: ADME, organism-based; conditions: in vivo
[20] = AUC (0 to infinity) in CD-1 mouse at 5 mg/kg, iv after 24 hrs by LC-MS/MS analysis; format: ADME, organism-based; design: dose 5 mg/kg, route intravenous, time infinity; conditions: in vivo
[21] = AUC (0 to 24 hrs) in CD-1 mouse at 5 mg/kg administered via oral gavage by LC-MS/MS analysis; format: ADME, organism-based; design: time < 24 hr, dose 5 mg/kg, route oral; conditions: in vivo
[22] = Cmax in CD-1 mouse at 5 mg/kg administered via oral gavage after 24 hrs by LC-MS/MS analysis; format: ADME, organism-based; design: dose 5 mg/kg, route oral; conditions: in vivo
[23] = Half life in CD-1 mouse at 5 mg/kg, iv after 24 hrs by LC-MS/MS analysis; format: ADME, organism-based; conditions: in vivo
[24] = molecular target: T3, Leucine--tRNA ligase, mitochondrial (Homo sapiens, UniProt Q15031); assay: Inhibition of human N-terminal 6His-tagged mitochondrial LeuRS expressed in Escherichia coli BL21(DE3) assessed as L-[14C]leucine incorporation in to Escherichia coli tRNA after 20 mins by liquid scintillation counting analysis; outline: as §1
T3 sequence (Q15031 whole entry): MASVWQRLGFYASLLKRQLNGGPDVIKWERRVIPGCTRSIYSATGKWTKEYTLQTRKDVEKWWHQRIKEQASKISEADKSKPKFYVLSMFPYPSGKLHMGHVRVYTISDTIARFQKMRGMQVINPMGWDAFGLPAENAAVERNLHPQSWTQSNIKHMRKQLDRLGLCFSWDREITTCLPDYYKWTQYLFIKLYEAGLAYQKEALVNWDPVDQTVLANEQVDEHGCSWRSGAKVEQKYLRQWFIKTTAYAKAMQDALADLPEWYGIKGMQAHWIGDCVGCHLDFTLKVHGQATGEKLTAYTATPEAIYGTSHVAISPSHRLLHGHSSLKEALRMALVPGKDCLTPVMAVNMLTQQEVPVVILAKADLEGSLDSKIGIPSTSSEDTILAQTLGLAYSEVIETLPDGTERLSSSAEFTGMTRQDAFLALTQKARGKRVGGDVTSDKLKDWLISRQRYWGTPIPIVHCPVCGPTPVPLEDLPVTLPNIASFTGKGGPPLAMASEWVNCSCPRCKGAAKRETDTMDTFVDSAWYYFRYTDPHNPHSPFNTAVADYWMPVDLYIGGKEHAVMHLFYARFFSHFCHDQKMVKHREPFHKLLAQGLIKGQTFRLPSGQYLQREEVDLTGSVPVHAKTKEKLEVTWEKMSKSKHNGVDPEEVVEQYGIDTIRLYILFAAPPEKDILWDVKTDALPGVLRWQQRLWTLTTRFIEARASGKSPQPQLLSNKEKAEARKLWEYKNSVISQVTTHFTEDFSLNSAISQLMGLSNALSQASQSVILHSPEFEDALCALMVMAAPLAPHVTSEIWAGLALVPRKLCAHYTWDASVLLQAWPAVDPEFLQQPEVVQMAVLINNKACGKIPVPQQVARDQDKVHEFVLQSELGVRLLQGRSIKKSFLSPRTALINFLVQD

Mus musculus [25] = assay: Dose normalized AUC (0 to 24 hrs) in CD-1 mouse at 5 mg/kg administered via oral gavage by LC-MS/MS analysis; format: ADME, organism-based; conditions: in vivo
[26] = Oral bioavailability in CD-1 mouse at 5 mg/kg administered via gavage after 24 hrs by LC-MS/MS analysis; format: ADME, organism-based; conditions: in vivo

T1 sequence (Q9P2J5 whole entry): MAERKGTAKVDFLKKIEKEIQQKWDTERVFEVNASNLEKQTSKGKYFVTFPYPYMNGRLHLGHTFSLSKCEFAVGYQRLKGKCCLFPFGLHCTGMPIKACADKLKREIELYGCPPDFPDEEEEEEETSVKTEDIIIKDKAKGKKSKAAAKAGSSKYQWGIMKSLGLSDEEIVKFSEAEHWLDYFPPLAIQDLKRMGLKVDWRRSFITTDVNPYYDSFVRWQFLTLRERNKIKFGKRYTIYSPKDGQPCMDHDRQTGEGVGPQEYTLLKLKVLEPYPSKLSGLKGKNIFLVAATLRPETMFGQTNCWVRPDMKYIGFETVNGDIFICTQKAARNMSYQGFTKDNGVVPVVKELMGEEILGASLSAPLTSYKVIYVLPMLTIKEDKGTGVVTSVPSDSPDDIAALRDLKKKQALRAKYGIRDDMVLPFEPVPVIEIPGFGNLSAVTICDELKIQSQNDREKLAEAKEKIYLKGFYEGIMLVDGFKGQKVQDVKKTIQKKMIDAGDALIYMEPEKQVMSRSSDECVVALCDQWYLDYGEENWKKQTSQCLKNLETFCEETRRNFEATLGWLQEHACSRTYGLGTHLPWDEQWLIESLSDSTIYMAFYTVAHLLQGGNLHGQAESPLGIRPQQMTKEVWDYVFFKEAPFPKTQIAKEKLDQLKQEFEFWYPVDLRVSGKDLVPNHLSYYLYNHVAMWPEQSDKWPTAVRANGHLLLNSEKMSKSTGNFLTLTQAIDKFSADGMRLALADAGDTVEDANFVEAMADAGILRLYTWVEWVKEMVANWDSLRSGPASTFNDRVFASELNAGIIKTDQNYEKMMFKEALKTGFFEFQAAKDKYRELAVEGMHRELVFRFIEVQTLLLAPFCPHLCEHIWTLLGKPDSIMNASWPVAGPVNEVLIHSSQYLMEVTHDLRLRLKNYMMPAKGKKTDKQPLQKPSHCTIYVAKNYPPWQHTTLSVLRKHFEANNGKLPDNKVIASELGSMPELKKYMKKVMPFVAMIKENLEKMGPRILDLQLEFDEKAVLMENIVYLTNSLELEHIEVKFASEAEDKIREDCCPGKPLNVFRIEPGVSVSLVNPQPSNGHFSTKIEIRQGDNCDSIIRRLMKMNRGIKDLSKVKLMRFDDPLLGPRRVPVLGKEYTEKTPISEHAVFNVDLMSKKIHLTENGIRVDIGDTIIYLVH

CC(=O)NC[C@H]1CN(c2ccc(N3CCOCC3)c(F)c2)C(=O)O1 [LINEZOLID]
Activity [1]: 3.9 log10CFU

Cl.NC[C@H]1OB(O)c2c3c(cc(Cl)c21)OCCO3
MIC [2]: 0.08 µM
AUC/dose (Mus musculus [3]): 1.26 µg·h/mL
Cmax [4]: 6210 ng/mL
IC50 [5]: 96.6 µM
selectivity ratio (cytoplasmic LeuRS): 1040
IC50 (Leucine--tRNA ligase): 0.046 µM
EC50 (HepG2): 69.5 µM
AUC/dose (Mus musculus [6]): 2.54 µg·h/mL/mg/kg
Tmax [7]: 1 h
half-life [8]: 2.9 h
Vd [9]: 1.5 L/kg
clearance [10]: 6.6 mL/min/kg
bioavailability [11]: 50%
EC50 [12]: 82.8 µM
AUC(0-inf) [13]: 76300 ng·h/mL
ED99 [14]: 70 mg/kg
AUC(0-t) at 24 h [15]: 37700 ng·h/mL

COc1ccc(Br)c2c1B(O)O[C@@H]2CN.Cl
Tmax [16]: 0.25 h
MIC [2]: 0.1 µM
Vd [17]: 2.5 L/kg
IC50 [5]: > 300 µM
selectivity ratio (cytoplasmic LeuRS): 970
IC50 (Leucine--tRNA ligase): 0.074 µM
EC50 (HepG2): 74.5 µM
AUC/dose (Mus musculus [18]): 1.17 µg·h/mL/mg/kg
clearance [19]: 14.2 mL/min/kg
AUC(0-inf) [20]: 5840 ng·h/mL
AUC(0-t) at 24 h [21]: 4210 ng·h/mL
Cmax [22]: 980 ng/mL
half-life [23]: 2.4 h
IC50 [24]: > 300 µM
AUC/dose (Mus musculus [25]): 0.84 µg·h/mL
EC50 [12]: 97 µM
bioavailability [26]: 72%
ED99 [14]: 3.8 mg/kg
